# Most compounds without a hit are left out; they make up all but 2.7% or so of the library.
# OX1R antag-1 = blocks the human orexin 1 receptor; inhibition, % at 5 µM; O43613; actives 0.43% (n = 330,000); AID 434989; CHO/OX1R cells, Fluo-8 calcium fluorescence, orexin A;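 active = inhibition above its plate's threshold, mean inhibition of all tested compounds on the plate plus 3 SD, cut at about 37% in these data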;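 note: 0% = orexin A challenge wells and 100% = SB-334867-A antagonist wells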
# Target sequence (O43613 whole entry, looked up): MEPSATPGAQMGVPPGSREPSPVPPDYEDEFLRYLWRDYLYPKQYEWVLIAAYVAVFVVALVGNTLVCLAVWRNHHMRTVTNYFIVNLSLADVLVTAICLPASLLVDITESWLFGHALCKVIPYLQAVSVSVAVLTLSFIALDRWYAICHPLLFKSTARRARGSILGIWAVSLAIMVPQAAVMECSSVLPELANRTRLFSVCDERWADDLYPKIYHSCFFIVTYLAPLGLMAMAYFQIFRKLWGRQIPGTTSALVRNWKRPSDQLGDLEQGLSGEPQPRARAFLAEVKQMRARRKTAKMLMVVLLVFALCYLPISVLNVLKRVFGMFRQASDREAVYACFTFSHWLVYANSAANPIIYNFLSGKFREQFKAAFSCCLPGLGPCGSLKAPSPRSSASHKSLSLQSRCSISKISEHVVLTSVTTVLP
# OX1R antag-2 = OX1R (human) antagonism; OX1R-expressing cells, FRET antagonist read-out; actives 1.8% (n = 330,000); inhibition, % at 6.6 µM; O43613; AID 485270; in the data active = inhibition mostly above about 38%, no sharp cut-off; inactive = mostly below about 40%;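 note: 0% = agonist challenge alone and 100% = reference antagonist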
# CHO parental Ca = signal in parental CHO cells, OX1R antagonist counter-screen; parental CHO-K1, ATP-induced calcium, Fluo-8 fluorescence; inhibition, % at 5.6 µM; actives 0.63% (n = 330,000); AID 463079;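 active = inhibition above that plate's mean sample inhibition plus 3 SD, cut at about 26% in these data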;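 note: 0% = ATP-challenged DMSO wells and 100% = DMSO wells without ATP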
#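 test system = CHO parental line | reagent = ATP stimulus | measured by = intracellular calcium via Fluo-8 no-wash fluorescent dye | control set = ATP and no-ATP DMSO wells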
# OXTR potentiator = potentiates the human oxytocin receptor response; P30559; CHO-OTR cells, Fluo-8 calcium fluorescence, potentiator mode; 0% = oxytocin EC15, 100% = EC100; activation, % at 3 µM; actives 0.061% (n = 320,000);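 active = activation above that plate's cutoff, the mean activation of tested compounds plus 3 SD, cut at about 6.6% in these data, passing the limit was not always enough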;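 note: 100% uses oxytocin at 75 nM as the full agonist control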
#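 Measured by – Fluo-8 calcium dye fluorescence · Test system – human OTR in CHO cells · Dosing – one concentration, 3.0 µM compound · Controls – EC15 oxytocin alone as 0%, 75 nM oxytocin as 100% · Evaluation – normalized max/min fluorescence ratio, % activation · Timing – 6 min pre-incubation, 100 s read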
# OXTR agonist = activates the human oxytocin receptor. P30559. CHO-OTR cells, Fluo-8 calcium fluorescence; normalized: DMSO 0%, oxytocin 100%. activation, % at 3 µM. actives 0.32% (n = 320,000);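 active = activation above the mean of all tested compounds plus 3 SD, cutoff set per screening run, cut at about 20% in these data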;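 note: peak over basal fluorescence ratio from a 100 s FLIPR kinetic read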
# V1aR counter = counter-screen for oxytocin receptor agonists: human V1a receptor agonists; P37288; CHO-V1R cells, Fluo-8 calcium fluorescence, agonist mode; 0% DMSO, 100% 3 nM vasopressin; activation, % at 3 µM; actives 0.25% (n = 320,000);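 active = activation above the mean activation of all tested compounds plus 3 SD, per screening run, cut at about 20% in these data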;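 note: signal is peak over basal fluorescence ratio across a 100 second FLIPR read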
# OXTR agonist cf = human OXTR agonism, confirmation; shares compounds with OXTR agonist; CHO-OTR cells, Fluo-8 calcium fluorescence, agonist; activation, % at 3 µM; actives 20% (n = 390); AID 434963;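 active = mean activation above about 20% derived from the earlier single-dose screen, limit read from the data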;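 note: peak over minimum fluorescence ratio per well during a 100 second FLIPR read; 0% = DMSO alone and 100% = oxytocin high control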
# V1aR counter 3x = counter-screen for oxytocin receptor agonists: V1a receptor agonists | AID 434991 | shares compounds with OXTR agonist | activation, % at 3 µM | actives 10% (n = 390) | CHO-V1R cells, Fluo-8 calcium fluorescence, agonist;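 active = mean activation over triplicate exceeds the hit threshold set in the earlier primary screen, cut at about 20% in these data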;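 note: peak over basal fluorescence ratio within a 100 second read; 0% = DMSO alone and 100% = 3 nM vasopressin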
# OXTR pot confirm = human OXTR potentiation, confirmation | shares compounds with OXTR potentiator | CHO-OTR cells, Fluo-8 calcium fluorescence; scaled from low-dose to maximal oxytocin | activation, % at 3 µM | 180 tested, under 10 active | AID 434985;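 active = mean percent activation over triplicates above a cutoff set from solvent-only control plates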;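 note: compounds tested in the presence of an EC15 dose of oxytocin; 0% = EC15 oxytocin with DMSO and 100% = EC100 oxytocin with DMSO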
# OX1R Ca confirm = OX1R (human) antagonism, confirmed; CHO/OX1R cells, orexin A calcium Fluo-8 fluorescence; shares compounds with OX1R antag-1; AID 492963; inhibition, % at 5 µM; actives 38% (n = 1,100); in the data active = inhibition above about 29%;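 note: 0% = agonist challenge alone and 100% = reference antagonist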
# CHO Ca counter = counter-screen: parental CHO calcium response change, triplicate; shares compounds with OX1R antag-1; parental CHO-K1, ATP-induced calcium, Fluo-8 fluorescence; inhibition, % at 5.6 µM; actives 9.3% (n = 1,100); AID 492965;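 active = inhibition above a per-plate limit, the mean inhibition of that plate's test compounds plus 3 SD, cut at about 25% in these data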;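 note: 0% = ATP challenge with DMSO and 100% = DMSO without ATP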
# OX1R HTRF confirm = OX1R (human) antagonism, HTRF confirmed | shares compounds with OX1R antag-2 | OX1R-expressing cells, HTRF antagonist assay | inhibition, % at 6.6 µM | actives 49% (n = 1,800); in the data active = inhibition above about 55%;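 note: CHO cells expressing OX1R stimulated with orexin A at about EC80; 0% = agonist challenge alone and 100% = reference antagonist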
# CHO-K1 HTRF cnt = signal in parental CHO-K1 cells, OX1R antagonist counter-screen; shares compounds with OX1R antag-2; HTRF counterscreen; inhibition, % at 6.6 µM; actives 48% (n = 1,800); in the data active = inhibition above about 17%;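 note: 0% = agonist challenge with vehicle and 100% = vehicle alone without agonist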
# An asterisk follows results filed as active; · = not tested or not shown.
SMILES,OX1R antag-1,OX1R antag-2,CHO parental Ca,OXTR potentiator,OXTR agonist,V1aR counter,OXTR pot confirm,others
Cc1ccc(CC2C(=O)N(c3nc(C)cc(C)n3)C(=O)C2C)cc1 (stereo unspecified),-7,7,-17,-4,-1,-1,·,
CC1CCN(C(=O)C2CCN(S(=O)(=O)c3cnc[nH]3)CC2)CC1,7,16,3,-4,4,3,·,
C[C@H](CO)N1C[C@H](C)[C@@H](CN(C)S(=O)(=O)c2cccs2)Oc2ccc(NC(=O)Nc3ccccc3)cc2C1=O,-22,4,-19,15*,3,3,-7,
O=C(COc1ccc2ccc(=O)oc2c1)Nc1cccc(S(=O)(=O)N2CCCCC2)c1,34,21,1,-10,21*,12,·,OXTR agonist cf=8;V1aR counter 3x=9;OX1R Ca confirm=21;CHO Ca counter=21
c1ccc(-c2nnc(C3CC(c4ccncc4)=NO3)o2)cc1 (stereo unspecified),-12,12,-10,-3,0,-1,·,
O=C(CCCSc1nc2ccccc2[nH]1)NCc1ccccc1,-30,6,-13,12*,-1,3,-8,
CCC(=O)Nn1c(C2CCC2)nc2ccccc2c1=O,-18,3,2,13*,-1,0,-2,
O=C(Nc1ccc(Cl)c(Cl)c1)c1cccc(S(=O)(=O)NCc2cccnc2)c1,36,67*,-3,-14,20*,13,·,OXTR agonist cf=9;V1aR counter 3x=9;OX1R Ca confirm=38*;CHO Ca counter=55*;OX1R HTRF confirm=77*;CHO-K1 HTRF cnt=5
CC1(CCC(=O)N2CCCC(N3CCN(c4cccc(C(F)(F)F)c4)CC3)C2)CC1 (stereo unspecified),-43,5,-9,5,-1,1,·,
CC(=O)Nc1ccc(/C(C)=N/Nc2nc(Nc3cccc4ccccc34)nc(N3CCOCC3)n2)cc1,40*,24,11,-13,25*,12,·,OXTR agonist cf=0;V1aR counter 3x=0;OX1R Ca confirm=1;CHO Ca counter=-6
Cc1ccccc1NC(=O)C(=O)NNC(=O)COc1ccc2ccccc2c1,2,11,5,-7,0,1,·,
CCOC(=O)[C@H]1[C@H]2COc3cc(OC)ccc3[C@@H]2N2C(=O)CN(C)C(=O)[C@@]12C,-3,10,3,-4,2,0,·,
O=C(NCCCN1CCOCC1)C1CC(=O)N(CCc2ccccc2)C1 (stereo unspecified),-16,10,-8,12*,1,1,-10,
Fc1ccc2c(-c3cccc(C(F)(F)F)c3)c(-c3ccccc3)ncc2c1,-135,8,-42,9.4*,0,1,-8,
CCC(CC)NC(=O)CCCSc1nc2ccccc2[nH]1,-11,17,-15,-3,-1,-1,·,
CCN1CCCC1CNCc1cc(OC)c(OC)c(OC)c1 (stereo unspecified),-7,11,-10,13*,3,2,-5,
COc1ccc2nc(NC(=O)CSc3nnc(C)s3)sc2c1,-6,4,-3,10*,1,0,-4,
CC(=O)Nc1ccc(/C(C)=N/Nc2nc(N3CCOCC3)nc(N3CCOCC3)n2)cc1,-31,22,-16,-9,0,0,·,
O=S(=O)(Nc1ccccc1)c1cccc2nsnc12,-7,26,7,-5,0,0,·,
O=C(O)c1cccc(NS(=O)(=O)c2cccc3nsnc23)c1,-2,33,7,10.0*,1,-1,-2,
CC1CCN(S(=O)(=O)c2cnc[nH]2)CC1,-9,4,12,8.5*,0,1,-9,
COc1ccc2nc(NC(=O)CSc3nc(SC)ns3)sc2c1,-6,22,-2,-4,-1,1,·,
O=C(NCCc1ccc2c(c1)OCCO2)c1ccc(F)cc1,-25,9,-16,-6,2,5,·,
COc1cccc(OC)c1C(=O)Nn1c(C2CCC2)nc2ccccc2c1=O,-15,12,-15,4,-2,-1,·,
Cc1cccc(NS(=O)(=O)c2ccc(C(=O)NCC(c3ccco3)N(C)C)cc2)c1C (stereo unspecified),5,3,-3,-8,4,9,·,
SMILES,OX1R antag-1,OX1R antag-2,CHO parental Ca,OXTR potentiator,OXTR agonist,V1aR counter,OXTR pot confirm,others
CCN(CC)S(=O)(=O)c1ccc(C)c(NC(=O)c2cc(C)oc2C)c1,-27,15,-15,13*,0,-1,-6,
O=C(O)C1CCN(C(=O)c2ccccc2N2C(=O)[C@@H]3Cc4c([nH]c5ccccc45)C(c4cccc(Cl)c4)N3C2=O)CC1 (stereo partly specified),-4,2,1,-4,-1,1,·,
O=C(NCCCN1CCCCCC1)C1CC(=O)N(CCc2ccccc2)C1 (stereo unspecified),-3,21,-10,-5,-1,0,·,
C[C@H](CO)N1C[C@H](C)[C@@H](CN(C)C(=O)Nc2ccc(C(F)(F)F)cc2)Oc2c(cccc2N(C)C)C1=O,-23,13,-33,12*,0,0,0,
O=C(O)c1cccc(NC(=O)c2cccc(S(=O)(=O)N3CCc4ccccc4C3)c2)c1,-5,7,8,-5,0,-1,·,
Fc1ccc2cnc(-c3ccccc3)c(-c3cc(C(F)(F)F)cc(C(F)(F)F)c3)c2c1,-24,15,-42,7,0,0,·,
COCCCN1CC(=O)N2C(c3ccccc3)c3[nH]c4ccccc4c3C[C@H]2C1=O (stereo partly specified),-22,13,-18,8.7*,0,1,-5,
Cc1ccc2c(CC(=O)NCCc3ccc(S(N)(=O)=O)cc3)coc2c1,-9,3,-5,9.3*,0,-1,-3,

# Screening data: PubChem BioAssay, The Scripps Research Institute Molecular Screening Center
